Screening results deposited in PubChem BioAssay by several laboratories.
Most compounds without a hit are left out; they make up all but 2.4% or so of the library.
Rpn11 inh = Rpn11 (PSMD14) deubiquitinase inhibitors, primary screen, biochemical, fluorescence polarization, uHTS; inhibition, % at 20 µM; AID 588493, 2011; 360,000 tested, 0.59% active; 26S proteasome non-ATPase regulatory subunit 14 (Homo sapiens), O00487; human 26S proteasome, Ub4-pepOG fluorescence polarization; 20S core pre-blocked with epoxomicin;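 active means inhibition at 20 µM, scaled to each plate's controls, above about 33%, limit read from the data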
Neddyl block = inhibitors of cullin neddylation, primary screen, biochemical, TR-FRET, uHTS, NAE and Ubc12 | NEDD8-conjugating enzyme Ubc12 (Homo sapiens) + NEDD8-activating enzyme E1 regulatory … | inhibition, % at 25 µM | 360,000 tested, 0.58% active | AID 651699, 2012; in the data active means inhibition above about 36%
HNF4A DNA FP = change in binding of human HNF4A to DNA, primary screen, biochemical, fluorescence polarization, FITC-DNA; Hepatocyte nuclear factor 4-alpha (Homo sapiens), P41235; 1 h; activity change, % at 10 µM; 360,000 tested, 0.3% active; AID 1224865, 2016; in the data active means activity change above about 30%, passing the limit was not always enough
Target sequence (P41235 whole entry, looked up): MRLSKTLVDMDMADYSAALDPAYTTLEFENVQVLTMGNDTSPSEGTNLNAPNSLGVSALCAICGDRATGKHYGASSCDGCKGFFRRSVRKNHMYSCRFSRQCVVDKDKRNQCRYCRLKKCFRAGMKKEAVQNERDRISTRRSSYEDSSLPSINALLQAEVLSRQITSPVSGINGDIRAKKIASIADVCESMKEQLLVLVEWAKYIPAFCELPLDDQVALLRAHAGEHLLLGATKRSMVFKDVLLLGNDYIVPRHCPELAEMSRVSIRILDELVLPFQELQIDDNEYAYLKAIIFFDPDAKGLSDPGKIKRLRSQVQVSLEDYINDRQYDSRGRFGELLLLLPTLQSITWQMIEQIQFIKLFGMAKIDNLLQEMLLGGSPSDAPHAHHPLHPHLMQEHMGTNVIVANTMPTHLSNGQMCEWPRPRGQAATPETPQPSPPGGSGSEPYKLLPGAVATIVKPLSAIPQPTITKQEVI
TPT1 inhibitor = Candida albicans TPT1 enzyme inhibitors, primary screen, biochemical, fluorescence polarization; recombinant caTPT1, FP RNA substrate dephosphorylation; tRNA 2'-phosphotransferase TPT1 (Candida albicans SC5314); inhibition, % at 5 µM; 300,000 tested, 0.81% active;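 active means inhibition above the mean of all tested compounds plus 3 SD, set per screening campaign, cut at about 24% in these data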;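 further: plate controls were DMSO alone for no effect and ferristatin control at 100 nM for full effect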
Rin1-Abl PPI inh = inhibitors of Rin1-Abl protein binding, primary screen, biochemical, TR-FRET | Tyrosine-protein kinase ABL1 (Homo sapiens) + Ras and Rab interactor 1 (Homo sapiens), … | inhibition, % at 7.35 µM | 360,000 tested, 0.4% active | AID 588664, 2011; in the data active means inhibition above about 5%, passing the limit was not always enough
CSN inh = inhibitors of CSN-mediated cullin deneddylation, primary screen, biochemical, fluorescence polarization, uHTS | COP9 signalosome complex subunit 5 (Homo sapiens), Q92905 | Purified CSN, SCF-Nedd8-OG deneddylation | inhibition, % at 12.5 µM | 360,000 tested, 0.38% active | AID 651999, 2013;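 active means pattern-corrected inhibition above about 35%, with an unprinted fluorescence ratio check between 0.5 and 1.5, limit read from the data, passing the limit was not always enough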;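 further: 0% = enzyme with substrate and 100% = substrate without enzyme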
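Assay system: purified human Csn5 enzyme expressed in HEK293T cells; Input: 0.24 nM Csn5 enzyme, final concentration; Reagent: 10 nM SCFSkp2-Nedd8OG; Compound dosing: 12.5 µM single point; Times: reaction 90 min, room temperature; Technique: fluorescence polarization readout.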
TPT1 inh confirm = Candida albicans TPT1 inhibitors, confirmation, biochemical, fluorescence polarization, triplicate; shares compounds with TPT1 inhibitor; recombinant caTPT1, RNase T1 coupled; inhibition, % at 5 µM; 2,400 tested, 74% active; AID 2149, 2009;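 active means inhibition above the primary screen limit, the mean inhibition of all tested compounds plus 3 SD, cut at about 25% in these data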
RNase T1 counter = RNase T1 inhibitors, counter-screen for TPT1 inhibitor project, biochemical, fluorescence polarization; 2,400 tested, 83% active; AID 2153, 2009; shares compounds with TPT1 inhibitor; inhibition, % at 5 µM; RNase T1 cleavage, 1536-well;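 active means inhibition above the solvent-only control well mean plus 3 SD, limit set per screening run, cut at about 23% in these data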;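 further: plate controls were DMSO wells with enzyme for no effect and wells without RNase T1 for full effect; inhibitors block cleavage so intact labeled substrate keeps polarization high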
Target sequence (P00651 whole entry, looked up): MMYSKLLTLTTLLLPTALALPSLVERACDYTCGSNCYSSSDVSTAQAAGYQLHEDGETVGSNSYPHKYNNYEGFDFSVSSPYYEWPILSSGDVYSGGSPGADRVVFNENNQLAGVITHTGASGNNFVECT
Active calls of the source: *; x = no result given.

SMILES	Rpn11 inh	Neddyl block	HNF4A DNA FP	TPT1 inhibitor	Rin1-Abl PPI inh	CSN inh	TPT1 inh confirm	RNase T1 counter
CCC(C(=O)NC(C)(C)C)n1c(-c2cccc(NC(C)=O)c2)nc2ccccc21 (configuration not stated)	x	24.4	-2.8	x	x	-1.7	x	x
COc1cc(N2CCCC2)c(OC)cc1/C=C(/C#N)c1cccc(F)c1	x	-42.8	89.1	143.5*	1.9	53.5*	145.2*	140.3*
CN(C)CCCN(Cc1cc2cc3c(cc2[nH]c1=O)OCO3)C(=S)NCc1ccco1	-2.9	25.7	3.8	2.2	1.8	-0.7	x	x
Cc1cccc(C(=O)NNC(=O)CN2C(=O)c3ccccc3C2=O)c1	-2.3	-6.2	-3.1	-0.9	0.9	2.4	x	x
Cc1ccc2[nH]c(=O)c(C(c3nnnn3C(C)(C)C)N(Cc3ccco3)CC3CCCO3)cc2c1 (configuration not stated)	-6.0	12.2	0.8	-3.1	-3.6	-0.5	x	x
COC(=O)C(=C/C(C)=C/c1cccnc1)C(=O)OC	-4.7	0.0	2.1	-3.7	1.4	0.0	x	x
Nc1c(C(=O)Nc2ccccc2)sc2nc3c(c(-c4ccco4)c12)CCC3	11.3	-10.6	8.2	11.4	-0.4	28.5	x	x
Cc1cc2c(cc1C)C(c1cccc([N+](=O)[O-])c1)CC(=O)N2 (configuration not stated)	-0.5	-6.2	0.2	52.9*	3.2	0.6	18.7	31.6*
COc1ccc(C(=O)/C=C/Nc2ccc(S(=O)(=O)Nc3cc(OC)nc(OC)n3)cc2)c(OC)c1	30.2	13.1	10.8	36.1*	-3.5	2.5	38.9*	49.5*
CC(C)OCCCn1c(-c2ccco2)nc2nc3ccccc3nc21	13.7	x	16.4	25.8*	-5.7	25.5	13.3	24.1*
CCN1C(=O)/C(=C/c2ccc(N3CCCC3)cc2)NC1=S	x	-254.6	148.5	150.1*	-6.4	137.2	153.8*	141.9*
O=C(N/N=C/c1ccc2c(c1)OCO2)C(O)c1ccccc1 (configuration not stated)	6.0	-13.4	1.7	-0.3	-1.5	-10.2	x	x
CCN(CC)c1ccc(/C=C(\C#N)c2ccccn2)cc1	x	-38.2	88.6*	135.1*	-5.7	34.8	123.7*	129.5*
Cc1ccc(Nc2nc(-c3ccccc3)c(CC(=O)O)s2)cc1	17.9	20.5	0.1	56.5*	0.0	-4.7	21.6	31.2*
C=CCN1C=CC(=C/C=C(/C#N)C(=O)OCC)C=C1	x	-223.1	177.7	175.8*	-30.4	164.3	186.8*	173.3*
O=C(O)CC/C(=N\Nc1ccc([N+](=O)[O-])cc1)c1ccccc1	26.5	-46.2	11.5	33.9*	-0.5	4.3	45.7*	58.6*
CC1=CC2=NC(=O)/C(=C/c3coc4ccc(Cl)cc4c3=O)C(=N)N2O1	x	-50.0	55.4	78.3*	-1.0	11.4	72.7*	77.3*
Cc1ccc(CSCc2ccc(C(=O)O)o2)cc1	8.8	2.9	-1.4	0.7	-3.2	0.0	x	x
CCOC(=O)c1[nH]c(=O)[nH]c1COC(=O)c1cc2ccccc2o1	3.8	-4.1	0.9	-2.9	0.3	0.9	x	x
Cc1ccc(N=C2NC(=O)/C(=C/c3cn(C)c4ccccc34)S2)cc1C	x	16.4	65.3*	116.8*	-7.4	53.6	121.1*	125.0*
O=C(Nc1sccc1C(=O)NCc1ccco1)c1cccnc1	33.4	3.2	9.1	24.3*	-1.1	8.6	42.3*	55.6*
Cc1cc(C(N)=O)c2cc(Br)ccc2n1	-1.9	-40.6	-0.8	1.3	1.0	-0.4	x	x
O=C(Nc1cc(F)cc(F)c1)c1ccc(NCCc2ccccc2)c([N+](=O)[O-])c1	x	-32.2	115.5	67.5*	-0.4	119.4	92.3*	101.6*
Cc1nc(Cl)c2c(n1)NC(=O)CO2	-4.9	-0.1	-1.5	1.4	-2.1	0.7	x	x
CCCCCCOC(=O)c1ccc(N)cc1	2.8	-5.6	-2.9	-2.7	-2.5	1.8	x	x
SMILES	Rpn11 inh	Neddyl block	HNF4A DNA FP	TPT1 inhibitor	Rin1-Abl PPI inh	CSN inh	TPT1 inh confirm	RNase T1 counter
O=C1c2cccc3c(N4CCCCC4)ccc(c23)C(=O)N1c1ccccc1O	x	-50.7	-7.1	71.6*	-2.3	-69.8	38.9*	50.4*
O=C(O)C1Nc2c(Cl)cc(Cl)cc2C2C=CCC12 (configuration not stated)	x	-5.2	-58.0	33.2*	1.2	36.3	11.2	16.5
CCC1CCC(C(=O)NC(CCSC)C(=O)NCCN(CC(C)C)CC(C)C)CC1 (configuration not stated)	4.7	-3.3	-2.2	-0.7	-2.1	3.7	x	x
O=C(Cn1ncc2c3ccccc3n(Cc3cccc(Cl)c3)c2c1=O)NCC1CCCO1 (configuration not stated)	x	-54.9	23.6	29.2*	2.3	18.7	98.2*	93.6*
Cn1c(SCC(=O)NCC2CCCO2)nnc1-c1ccco1 (configuration not stated)	-10.1	17.9	-2.2	x	3.9	-3.6	x	x
COc1cc(N2CCCC2)c(OC)cc1/C=C1/NC(=S)NC1=O	x	-51.5	152.3	130.8*	-4.7	113.8	138.4*	128.8*
CN(C)c1ccc2c(c1)OC(N)=C(C#N)C2c1cccc(F)c1 (configuration not stated)	x	1.4	67.4	78.2*	-17.8	52.0	61.9*	69.8*
CCc1ccc(-c2cc(C(=O)N/N=C/c3ccccn3)[nH]n2)cc1	2.4	-7.3	4.8	0.0	-2.2	1.7	x	x
Cc1ccc(NC(=O)c2ccc(NCCc3ccccc3)c([N+](=O)[O-])c2)cc1F	x	-50.9	54.0*	58.7*	-1.1	118.0	107.9*	112.8*
CCOC(=O)CN1C(=O)C(O)(CC(=O)c2cccc(OC)c2)c2ccccc21 (configuration not stated)	-6.8	-5.6	-2.8	0.5	-4.7	2.3	x	x
COc1ccc(OC)c(/C=C2\NC(=O)NC2=O)c1	-2.8	21.5	3.3	-2.6	-3.8	-2.8	x	x
CNC(=O)/C(C#N)=C/c1c(N2CCCCCC2)nc2ccccn2c1=O	0.1	x	7.0	36.0*	-3.4	7.5	51.4*	60.2*
CN1CCN(CC(=O)Nc2nnc(-c3cccs3)s2)CC1	11.4	9.8	3.2	1.7	-1.6	3.6	x	x
